Measured values as given in ChEMBL document CHEMBL1649574, “Prevalence and characterization of heterogeneous vancomycin-intermediate Staphylococcus aureus isolates from 14 cities in China” (2009).
≈ marks a conversion by molar mass, not a printed value.

Experiments:
Type in all cases: functional
[1] = tested on: Staphylococcus aureus; assay: Antimicrobial activity against SCCmec type III vancomycin-intermediate Staphylococcus aureus isolate 13b16 by agar dilution method
Procedure, shortened: (§1)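 Agar-dilution MICs were measured on a subset of 200 blood MRSA isolates from China. Agents: oxacillin, rifampin, gentamicin, levofloxacin, erythromycin, vancomycin, teicoplanin, tigecycline, ceftobiprole and linezolid. Phenotype came from the PAP-AUC ratio of each isolate to S. aureus Mu3 (VSSA <0.9; hVISA 0.9 to 1.3; VISA ≥1.3), read on BHI agar with 0 to 8.0 mg/liter vancomycin after 48 h at 35°C.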

[2] = tested on: Staphylococcus aureus; assay: Antimicrobial activity against heterogeneous vancomycin-susceptible Staphylococcus aureus assessed as intermediate isolates by agar dilution method
[3] = tested on: Staphylococcus aureus; assay: Antimicrobial activity against SCCmec type III vancomycin-intermediate Staphylococcus aureus isolate b3k2345 by agar dilution method; procedure, shortened: as §1
[4] = tested on: Staphylococcus aureus; assay: Antimicrobial activity against SCCmec type II vancomycin-intermediate Staphylococcus aureus isolate b2k4781 by agar dilution method; procedure, shortened: as §1
[5] = tested on: Staphylococcus aureus; assay: Antimicrobial activity against SCCmec type II vancomycin-intermediate Staphylococcus aureus isolate 4sy39 by agar dilution method; procedure, shortened: as §1
[6] = tested on: Staphylococcus aureus; assay: Antimicrobial activity against heterogeneous vancomycin-intermediate Staphylococcus aureus assessed as growth inhibition at 2 times MIC; set-up: scale not given: the % may be the effect or the level left
[7] = tested on: Staphylococcus aureus; assay: Antimicrobial activity against vancomycin-susceptible Staphylococcus aureus assessed as growth inhibition at 16 times MIC; set-up: scale not given: the % may be the effect or the level left
[8] = tested on: Staphylococcus aureus; assay: Antimicrobial activity against SCCmec type II vancomycin-intermediate Staphylococcus aureus isolate 6zjsau7 by agar dilution method; procedure, shortened: as §1
[9] = tested on: Staphylococcus aureus; assay: Antimicrobial activity against SCCmec type II vancomycin-intermediate Staphylococcus aureus isolate 07b63 by agar dilution method; procedure, shortened: as §1
[10] = tested on: Staphylococcus aureus; assay: Antimicrobial activity against vancomycin-susceptible Staphylococcus aureus assessed as growth inhibition at 4 times MIC; set-up: scale not given: the % may be the effect or the level left
[11] = tested on: Staphylococcus aureus; assay: Antimicrobial activity against SCCmec type III vancomycin-intermediate Staphylococcus aureus isolate xa07029 by agar dilution method; procedure, shortened: as §1
[12] = tested on: Staphylococcus aureus; assay: Antimicrobial activity against SCCmec type III vancomycin-intermediate Staphylococcus aureus isolate 11b091 by agar dilution method; procedure, shortened: as §1
[13] = tested on: Staphylococcus aureus; assay: Antimicrobial activity against vancomycin-susceptible Staphylococcus aureus assessed as growth inhibition at 0.5 times MIC; set-up: scale not given: the % may be the effect or the level left
[14] = tested on: Staphylococcus aureus; assay: Antimicrobial activity against vancomycin-susceptible Staphylococcus aureus assessed as growth inhibition at 0.125 times MIC; set-up: scale not given: the % may be the effect or the level left
[15] = tested on: Staphylococcus aureus; assay: Antimicrobial activity against SCCmec type II vancomycin-intermediate Staphylococcus aureus isolate sh06024 by agar dilution method; procedure, shortened: as §1
[16] = tested on: Staphylococcus aureus; assay: Antimicrobial activity against vancomycin-susceptible Staphylococcus aureus assessed as growth inhibition at MIC; set-up: scale not given: the % may be the effect or the level left
[17] = tested on: Staphylococcus aureus; assay: Antimicrobial activity against SCCmec type III vancomycin-intermediate Staphylococcus aureus isolate gs07022 by agar dilution method; procedure, shortened: as §1
[18] = tested on: Staphylococcus aureus; assay: Antimicrobial activity against heterogeneous vancomycin-intermediate Staphylococcus aureus by agar dilution method; procedure, shortened: as §1
[19] = tested on: Staphylococcus aureus; assay: Antimicrobial activity against heterogeneous vancomycin-intermediate Staphylococcus aureus assessed as growth inhibition at 0.125 times MIC; set-up: scale not given: the % may be the effect or the level left
[20] = tested on: Staphylococcus aureus; assay: Antimicrobial activity against heterogeneous vancomycin-susceptible Staphylococcus aureus assessed as susceptible isolates by agar dilution method
Procedure, shortened: (§2)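 MICs by agar dilution for all 200 MRSA blood isolates (oxacillin, rifampin, gentamicin, levofloxacin, erythromycin, vancomycin, teicoplanin, tigecycline, ceftobiprole, linezolid). Isolates were grouped by PAP-AUC ratio against S. aureus Mu3: below 0.9 VSSA, 0.9 to 1.3 hVISA, 1.3 or more VISA.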

[21] = tested on: Staphylococcus aureus; assay: Antimicrobial activity against vancomycin-susceptible Staphylococcus aureus by agar dilution method; procedure, shortened: as §1
[22] = tested on: Staphylococcus aureus; assay: Antimicrobial activity against heterogeneous vancomycin-intermediate Staphylococcus aureus assessed as growth inhibition at 0.5 times MIC; set-up: scale not given: the % may be the effect or the level left
[23] = tested on: Staphylococcus aureus; assay: Antimicrobial activity against SCCmec type III vancomycin-intermediate Staphylococcus aureus isolate b4k6307 by agar dilution method; procedure, shortened: as §1
[24] = tested on: Staphylococcus aureus; assay: Antimicrobial activity against SCCmec type III vancomycin-intermediate Staphylococcus aureus isolate sh07043 by agar dilution method; procedure, shortened: as §1
[25] = tested on: Staphylococcus aureus; assay: Antimicrobial activity against SCCmec type III vancomycin-intermediate Staphylococcus aureus isolate b3k5923 by agar dilution method; procedure, shortened: as §1
[26] = tested on: Staphylococcus aureus; assay: Antimicrobial activity against vancomycin-susceptible Staphylococcus aureus assessed as growth inhibition at 0.25 times MIC; set-up: scale not given: the % may be the effect or the level left
[27] = tested on: Staphylococcus aureus; assay: Antimicrobial activity against SCCmec type III vancomycin-intermediate Staphylococcus aureus isolate b5k3529 by agar dilution method; procedure, shortened: as §1
[28] = tested on: Staphylococcus aureus; assay: Antimicrobial activity against heterogeneous vancomycin-intermediate Staphylococcus aureus assessed as growth inhibition at MIC; set-up: scale not given: the % may be the effect or the level left
[29] = tested on: Staphylococcus aureus; assay: Antimicrobial activity against vancomycin-susceptible Staphylococcus aureus assessed as growth inhibition at 2 times MIC; set-up: scale not given: the % may be the effect or the level left
[30] = tested on: Staphylococcus aureus; assay: Antimicrobial activity against heterogeneous vancomycin-intermediate Staphylococcus aureus assessed as intermediate isolates by agar dilution method; procedure, shortened: as §2
[31] = tested on: Staphylococcus aureus; assay: Antimicrobial activity against heterogeneous vancomycin-intermediate Staphylococcus aureus assessed as growth inhibition at 16 times MIC; set-up: scale not given: the % may be the effect or the level left
[32] = tested on: Staphylococcus aureus; assay: Antimicrobial activity against SCCmec type III vancomycin-intermediate Staphylococcus aureus isolate b6k7974 by agar dilution method; procedure, shortened: as §1
[33] = tested on: Staphylococcus aureus; assay: Antimicrobial activity against SCCmec type III vancomycin-intermediate Staphylococcus aureus isolate zj07028 by agar dilution method; procedure, shortened: as §1
[34] = tested on: Staphylococcus aureus; assay: Antimicrobial activity against SCCmec type III vancomycin-intermediate Staphylococcus aureus isolate gz06040 by agar dilution method; procedure, shortened: as §1
[35] = tested on: Staphylococcus aureus; assay: Antimicrobial activity against SCCmec type III vancomycin-intermediate Staphylococcus aureus isolate gz07030 by agar dilution method; procedure, shortened: as §1
[36] = tested on: Staphylococcus aureus; assay: Antimicrobial activity against SCCmec type III vancomycin-intermediate Staphylococcus aureus isolate b2k3421 by agar dilution method; procedure, shortened: as §1
[37] = tested on: Staphylococcus aureus; assay: Antimicrobial activity against heterogeneous vancomycin-intermediate Staphylococcus aureus assessed as growth inhibition at 0.25 times MIC; set-up: scale not given: the % may be the effect or the level left
[38] = tested on: Staphylococcus aureus; assay: Antimicrobial activity against heterogeneous vancomycin-intermediate Staphylococcus aureus assessed as growth inhibition at 4 times MIC; set-up: scale not given: the % may be the effect or the level left
[39] = tested on: Staphylococcus aureus; assay: Antimicrobial activity against SCCmec type III vancomycin-intermediate Staphylococcus aureus isolate bd4768 by agar dilution method; procedure, shortened: as §1
[40] = tested on: Staphylococcus aureus; assay: Antimicrobial activity against SCCmec type III vancomycin-intermediate Staphylococcus aureus isolate 15b52 by agar dilution method; procedure, shortened: as §1
[41] = tested on: Staphylococcus aureus; assay: Antimicrobial activity against vancomycin-intermediate Staphylococcus aureus by agar dilution method; procedure, shortened: as §1
[42] = tested on: Staphylococcus aureus; assay: Antimicrobial activity against SCCmec type III vancomycin-intermediate Staphylococcus aureus isolate b5k3578 by agar dilution method; procedure, shortened: as §1
[43] = tested on: Staphylococcus aureus; assay: Antimicrobial activity against SCCmec type II vancomycin-intermediate Staphylococcus aureus isolate 4sy32 by agar dilution method; procedure, shortened: as §1
[44] = tested on: Staphylococcus aureus; assay: Antimicrobial activity against SCCmec type IV vancomycin-intermediate Staphylococcus aureus isolate 06b41 by agar dilution method; procedure, shortened: as §1
[45] = tested on: Staphylococcus aureus; assay: Antimicrobial activity against SCCmec type III vancomycin-intermediate Staphylococcus aureus isolate 5zjsau3 by agar dilution method; procedure, shortened: as §1
[46] = tested on: Staphylococcus aureus; assay: Antimicrobial activity against SCCmec type III vancomycin-intermediate Staphylococcus aureus isolate gz06051 by agar dilution method; procedure, shortened: as §1
[47] = tested on: Staphylococcus aureus; assay: Antimicrobial activity against SCCmec type III vancomycin-intermediate Staphylococcus aureus isolate b6k1642 by agar dilution method; procedure, shortened: as §1
[48] = tested on: Staphylococcus aureus; assay: Antimicrobial activity against heterogeneous vancomycin-intermediate Staphylococcus aureus assessed as susceptible isolates by agar dilution method; procedure, shortened: as §2

Work on Nc1nc(/C(=N/O)C(=O)N[C@@H]2C(=O)N3C(C(=O)O)=C(/C=C4\CCN([C@@H]5CCNC5)C4=O)CS[C@H]23)ns1 [CEFTOBIPROLE] yielded an MIC [1] of 1 µg/mL (≈ 1.87 µM), an Activity [2] of 0% and an MIC [3] of 2 µg/mL (≈ 3.74 µM). It also gave an MIC [4] of 2 µg/mL (≈ 3.74 µM), an MIC [5] of 0.5 µg/mL (≈ 0.935 µM) and an Activity [6] of 96.3%. For the same compound, the Activity [7] was 100%, the MIC [8] was 4 µg/mL (≈ 7.48 µM) and the MIC [9] was 1 µg/mL (≈ 1.87 µM). The Activity [10] was 100%, the MIC [11] was 2 µg/mL (≈ 3.74 µM) and the MIC [12] was 2 µg/mL (≈ 3.74 µM). For the same compound, the Activity [13] was 4.62%, the Activity [14] was 0% and the MIC [15] was 2 µg/mL (≈ 3.74 µM). For the same compound, the Activity [16] was 27.2%, the MIC [17] was 1 µg/mL (≈ 1.87 µM) and the MIC50 [18] was 2 µg/mL (≈ 3.74 µM). It also gave an MIC90 [18] of 2 µg/mL (≈ 3.74 µM), an Activity [19] of 0% and an Activity [20] of 100%. It also gave an MIC50 [21] of 2 µg/mL (≈ 3.74 µM), an MIC90 [21] of 2 µg/mL (≈ 3.74 µM) and an Activity [22] of 11.1%. It also gave an MIC [23] of 1 µg/mL (≈ 1.87 µM), an MIC [24] of 2 µg/mL (≈ 3.74 µM) and an MIC [25] of 2 µg/mL (≈ 3.74 µM). The Activity [26] was 2.31%, the MIC [27] was 2 µg/mL (≈ 3.74 µM) and the Activity [28] was 33.3%. For the same compound, the Activity [29] was 100%, the Activity [30] was 0% and the Activity [31] was 100%. The MIC [32] was 2 µg/mL (≈ 3.74 µM), the MIC [33] was 2 µg/mL (≈ 3.74 µM) and the MIC [34] was 1 µg/mL (≈ 1.87 µM). The MIC [35] was 2 µg/mL (≈ 3.74 µM), the MIC [36] was 2 µg/mL (≈ 3.74 µM) and the Activity [37] was 0%. It also gave an Activity [38] of 100%, an MIC [39] of 2 µg/mL (≈ 3.74 µM) and an MIC [40] of 2 µg/mL (≈ 3.74 µM). For the same compound, the MIC [41] was 0.5 µg/mL (≈ 0.935 µM), the MIC [42] was 2 µg/mL (≈ 3.74 µM) and the MIC [43] was 0.5 µg/mL (≈ 0.935 µM). It also gave an MIC [44] of 1 µg/mL (≈ 1.87 µM), an MIC [45] of 0.5 µg/mL (≈ 0.935 µM) and an MIC [46] of 2 µg/mL (≈ 3.74 µM). For the same compound, the MIC [47] was 2 µg/mL (≈ 3.74 µM) and the Activity [48] was 100%.
